Assay results taken from ChEMBL document CHEMBL1145820, “Design, synthesis, and evaluation of novel boronic-chalcone derivatives as antitumor agents” (J Med Chem, 2003).

Assays:
Assay type in all cases: functional, cell-based
MDA-MB-231 = assay: Inhibitory activity against MDA-MB-231 human breast cell line
Outline: (§1)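 Cells kept in DMEM with 5% FBS, 2 mM glutamine and penicillin/streptomycin at 37 °C, 5% CO2. Cells plated and attached for 24 h, then exposed to 0.5-100 µM compound (10 mM DMSO stocks) for 96 h in quadruplicate wells. MTT (1 mg/mL, serum-free medium) was added for 4 h, formazan dissolved in DMSO:ethanol 1:1, and A540 read. IC50 taken from log plots of percent of control; two runs.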

MDA-MB-435 = assay: Inhibitory activity against MDA-MB-435 human breast cell line
Outline: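 Cells kept in IMEM with 5% FBS and 2 mM glutamine at 37 °C, 5% CO2. After 24 h attachment, cells were exposed in quadruplicate wells to 0.5-100 µM compound (10 mM DMSO stocks) for 96 h. Read-out was MTT (1 mg/mL, 4 h), with formazan dissolved in DMSO:ethanol and absorbance at 540 nm. IC50 came from log plots of percent of control vs concentration; assayed twice.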

MCF-10A = assay: Inhibitory activity against MCF-10A human breast cell line
MCF-12A = assay: Inhibitory activity against MCF-12A human breast cell line
MCF7 = assay: Inhibitory activity against Wt-MCF7 human breast cell line; outline: as §1

SMILES | IC50 (MDA-MB-231) [µM] | IC50 (MDA-MB-435) [µM] | IC50 (MCF-10A) [µM] | IC50 (MCF-12A) [µM] | IC50 (MCF7) [µM]
O=C(/C=C/c1ccc(I)cc1)c1ccc(O)cc1 | 8 | 4.5 | 15 | 30 | 7
O=C(/C=C/c1ccc(F)c(F)c1)c1ccc(B(O)O)cc1 | 8.8 | 8.8 | 18 | 39 | 7.8
O=C(O)COc1ccc(C(=O)/C=C/c2ccc(Cl)c(Cl)c2)cc1 | 9 | 9 | 13 | 15 | 13
O=C(O)COc1ccc(/C=C/C(=O)c2ccc(Cl)c(Cl)c2)cc1 | 18 | 13 | 12 | 28 | 15
O=C(/C=C/c1ccc(F)c(Cl)c1)c1ccc(B(O)O)cc1 | 8.5 | 16 | 25 | 22 | 6
O=C(O)COc1ccc(C(=O)/C=C/c2ccc(I)cc2)cc1 | 44 | 18 | 44 | 38 | 9
O=C(/C=C/c1ccc(I)cc1)c1ccc(OCB(O)O)cc1 | 11 | 18 | 38 | 100 | 9.5
O=C(/C=C/c1ccc(F)c(Br)c1)c1ccc(B(O)O)cc1 | 9.5 | 8.8 | 17 | 38 | 8.5
O=C(/C=C/c1ccccc1)c1ccc[nH]1 | 15 | 15 | 63 | 38 | 9
O=C(/C=C/c1ccc(I)cc1)c1ccc(B(O)O)cc1 | 8.8 | 10 | 75 | 63 | 7
O=C(/C=C/c1ccc(Cl)c(Cl)c1)c1ccc(B(O)O)cc1 | 9.5 | 3.5 | 18 | 11 | 5
O=C(/C=C/c1ccc(B(O)O)cc1)c1ccc(Cl)c(Cl)c1 | 8 | 4 | 18 | 15 | 5.5
O=C(/C=C/c1ccc(B(O)O)cc1)c1ccc[nH]1 | 23 | 15 | 38 | 60 | 19
